Laboratory results: ChEMBL document CHEMBL4376844, “A Novel Decalin-Based Bicyclic Scaffold for FKBP51-Selective Ligands” (J Med Chem, 2020)
pIC50, pKi: −log10 of the molar value. Active and inactive are the calls of the source. No cut-off for these calls is given here.

Tests used:
[1] = biological target: T1, Peptidyl-prolyl cis-trans isomerase FKBP4 (Homo sapiens, UniProt Q02790); experiment: Inhibition of human full length N-terminal His-tagged/C-terminal FLAG tagged FKBP52 expressed in Escherichia coli BL21 (DE3) cells incubated for 30 mins by competitive fluorescence polarization assay; conditions: 0.5 h
T1 sequence (Q02790 whole entry): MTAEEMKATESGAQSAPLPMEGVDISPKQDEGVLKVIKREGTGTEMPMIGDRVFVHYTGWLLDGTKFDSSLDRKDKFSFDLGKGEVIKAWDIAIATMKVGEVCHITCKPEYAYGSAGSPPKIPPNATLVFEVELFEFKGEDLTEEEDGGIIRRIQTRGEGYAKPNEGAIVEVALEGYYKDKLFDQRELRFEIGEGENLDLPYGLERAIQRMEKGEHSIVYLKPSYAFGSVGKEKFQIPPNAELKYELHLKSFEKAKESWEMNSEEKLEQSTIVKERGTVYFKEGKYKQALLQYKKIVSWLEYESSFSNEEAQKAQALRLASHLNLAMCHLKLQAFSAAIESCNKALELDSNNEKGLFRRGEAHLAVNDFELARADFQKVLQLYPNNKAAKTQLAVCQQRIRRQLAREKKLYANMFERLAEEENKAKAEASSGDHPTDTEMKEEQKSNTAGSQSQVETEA

[2] = biological target: T2, Peptidyl-prolyl cis-trans isomerase FKBP5 (Homo sapiens, UniProt Q13451); experiment: Inhibition of human full length N-terminal His-tagged/C-terminal FLAG tagged FKBP51 expressed in Escherichia coli BL21 (DE3) cells incubated for 30 mins by competitive fluorescence polarization assay
T2 sequence (Q13451 whole entry): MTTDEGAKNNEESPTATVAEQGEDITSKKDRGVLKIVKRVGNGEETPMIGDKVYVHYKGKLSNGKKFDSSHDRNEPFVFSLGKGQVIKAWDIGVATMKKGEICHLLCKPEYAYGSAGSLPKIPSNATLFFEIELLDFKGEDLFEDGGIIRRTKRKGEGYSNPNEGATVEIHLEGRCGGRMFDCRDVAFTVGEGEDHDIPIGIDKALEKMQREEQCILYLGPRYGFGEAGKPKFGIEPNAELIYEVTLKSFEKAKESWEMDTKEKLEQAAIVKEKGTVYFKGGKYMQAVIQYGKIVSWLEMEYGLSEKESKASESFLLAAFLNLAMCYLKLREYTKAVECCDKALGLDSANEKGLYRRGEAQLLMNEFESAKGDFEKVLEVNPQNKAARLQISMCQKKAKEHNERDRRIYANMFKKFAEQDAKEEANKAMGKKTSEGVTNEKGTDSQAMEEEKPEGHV

[3] = biological target: T3, Peptidyl-prolyl cis-trans isomerase FKBP5 (Homo sapiens) (UniProt Q13451); experiment: Inhibition of human full length N-terminal His-tagged/C-terminal FLAG tagged FKBP51 expressed in Escherichia coli BL21 (DE3) cells at >=10 uM incubated for 30 mins by competitive fluorescence polarization assay
T3 sequence (whole entry): T2 sequence (Q13451 whole entry)

[4] = Solubility of compound; type: physicochemical
KB = experiment: Cytotoxicity against human KB/HeLa cells overexpressing FKBP51 assessed as cell death up to 60 uM incubated for 72 hrs by propidium iodide staining based flow cytometry analysis; type: functional
Procedure, shortened: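 KB cells exposed to a range of compound doses for 72 h. 1×10^5 cells washed in PBS, then permeabilized in 0.1% sodium citrate, 0.1% Triton X-100 and 50 µg/mL propidium iodide for 30 min at 4°C in the dark. Nuclear DNA content read by flow cytometry on a log scale with debris gated out by forward scatter; % hypodiploid nuclei taken as dead cells. Four experiments, each in triplicate.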

Cytochrome P450 3A4 = Cytochrome P450 3A4 (Homo sapiens, UniProt P08684); experiment: Inhibition of CYP3A4 (unknown origin); type: ADME
Sequence of Cytochrome P450 3A4 (P08684 whole entry): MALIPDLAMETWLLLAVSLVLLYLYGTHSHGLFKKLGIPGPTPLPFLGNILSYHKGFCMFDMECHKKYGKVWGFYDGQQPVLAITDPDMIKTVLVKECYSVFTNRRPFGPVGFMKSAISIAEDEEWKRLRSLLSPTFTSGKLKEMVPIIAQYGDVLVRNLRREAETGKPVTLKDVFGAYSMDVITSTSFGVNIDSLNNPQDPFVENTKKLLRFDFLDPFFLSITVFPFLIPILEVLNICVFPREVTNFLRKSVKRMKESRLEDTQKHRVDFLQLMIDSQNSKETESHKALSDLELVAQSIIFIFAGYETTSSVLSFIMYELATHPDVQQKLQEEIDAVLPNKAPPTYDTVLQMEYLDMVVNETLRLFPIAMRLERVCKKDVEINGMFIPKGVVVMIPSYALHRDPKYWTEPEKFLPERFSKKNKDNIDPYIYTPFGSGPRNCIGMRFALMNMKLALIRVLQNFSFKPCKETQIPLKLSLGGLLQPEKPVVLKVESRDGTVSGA

| inhibition (INH) [1] | pKi [2] | inhibition [3] | solubility [4] [µM] | Structure (SMILES) | also measured |
| --- | --- | --- | --- | --- | --- |
| Not Active |  |  |  | COc1ccc(CC[C@@H](OC(=O)[C@@H]2CCCCN2C(=O)[C@@H]2CCC(O)[C@@H]3CCCC[C@@H]23)c2cccc(OCCN3CCOCC3)c2)cc1OC (stereo not given in full) |  |
| Not Active | 5.72 |  |  | COc1ccc(CCC(OC(=O)C2CCCCN2C(=O)[C@H]2[C@@H]3CCCC[C@H]3C=C[C@@H]2C)c2cccc(OCCN3CCOCC3)c2)cc1OC (single isomer, unassigned) |  |
| Not Active | 5.70 |  |  | COc1ccc(CC[C@@H](OC(=O)[C@@H]2CCCCN2C(=O)[C@H]2[C@@H]3CCCC[C@H]3C=C[C@@H]2C)c2cccc(OCC(=O)O)c2)cc1OC |  |
|  |  | inactive | > 10 | COc1ccc(CC[C@@H](OC(=O)[C@@H]2CCCCN2C(=O)[C@@H]2CCCc3ccccc32)c2cccc(OCC(=O)O)c2)cc1OC |  |
| Not Active | 5.89 |  |  | COc1ccc(CCC(OC(=O)C2CCCCN2C(=O)[C@@H]2CC(=O)C[C@@H]3CCCC[C@H]32)c2cccc(OCCN3CCOCC3)c2)cc1OC (single isomer, unassigned) |  |
| Not Active | 6.31 |  |  | COc1ccc(CC[C@@H](OC(=O)[C@@H]2CCCCN2C(=O)[C@H]2[C@@H]3CCCC[C@H]3CC[C@@H]2C)c2cccc(OCC(=O)O)c2)cc1OC |  |
|  |  | inactive | > 10 | COc1ccc(CC[C@@H](OC(=O)[C@@H]2CCCCN2C(=O)c2ccnc3ccccc23)c2cccc(OCC(=O)O)c2)cc1OC |  |
|  |  | inactive | > 10 | COc1ccc(CC[C@@H](OC(=O)[C@@H]2CCCCN2C(=O)c2nccc3ccccc23)c2cccc(OCC(=O)O)c2)cc1OC |  |
| Not Active | 5.09 |  |  | COc1ccc(CC[C@@H](OC(=O)[C@@H]2CCCCN2C(=O)[C@@H]2C[C@H]3OC(C)(C)O[C@H]3[C@@H]3CCCC[C@H]32)c2cccc(OCCN3CCOCC3)c2)cc1OC |  |
|  |  | inactive | > 10 | COc1ccc(CC[C@@H](OC(=O)[C@@H]2CCCCN2C(=O)c2cccc3ccccc23)c2cccc(OCC(=O)O)c2)cc1OC | Activity (KB): inactive |
| Not Active | 5.11 |  |  | COc1ccc(CC[C@@H](OC(=O)[C@@H]2CCCCN2C(=O)[C@@H]2CC=C[C@@H]3CCC[C@H]32)c2cccc(OCC(=O)O)c2)cc1OC |  |
| Not Active | 4.55 |  |  | COc1ccc(CC[C@@H](OC(=O)[C@@H]2CCCCN2C(=O)[C@@H]2CC(=O)C[C@@H]3CCC[C@H]32)c2cccc(OCC(=O)O)c2)cc1OC |  |
| Not Active | 6.09 |  |  | COc1ccc(CC[C@@H](OC(=O)[C@@H]2CCCCN2C(=O)[C@@H]2CCC[C@@H]3CCCC[C@H]32)c2cccc(OCC(=O)O)c2)cc1OC | pIC50 (Cytochrome P450 3A4): 5.08 |
| Not Active | 5.51 |  |  | COc1ccc(CC[C@@H](OC(=O)[C@@H]2CCCCN2C(=O)[C@@H]2CCC(=O)[C@@H]3CCC[C@H]32)c2cccc(OCC(=O)O)c2)cc1OC |  |
|  |  | inactive | > 10 | COc1ccc(CC[C@@H](OC(=O)[C@@H]2CCCCN2C(=O)c2cccc3cccnc23)c2cccc(OCC(=O)O)c2)cc1OC |  |
|  |  | inactive | > 10 | COc1ccc(CC[C@@H](OC(=O)[C@@H]2CCCCN2C(=O)c2cccc3c2CCCC3)c2cccc(OCC(=O)O)c2)cc1OC |  |
| Not Active | 6.48 |  |  | COc1ccc(CCC(OC(=O)C2CCCCN2C(=O)[C@H]2[C@@H]3CCCC[C@H]3C(=O)C[C@@H]2C)c2cccc(OCCN3CCOCC3)c2)cc1OC (single isomer, unassigned) |  |
| Not Active | 6.64 |  |  | COc1ccc(CCC(OC(=O)C2CCCCN2C(=O)[C@@H]2CCC(=O)[C@@H]3CCCC[C@H]32)c2cccc(OCCN3CCOCC3)c2)cc1OC (single isomer, unassigned) |  |
| Not Active | 5.62 |  |  | COc1ccc(CC[C@@H](OC(=O)[C@@H]2CCCCN2C(=O)[C@@H]2CC=C[C@@H]3CCCC[C@H]32)c2cccc(OCC(=O)O)c2)cc1OC |  |
| Not Active | 5.59 |  |  | COc1ccc(CCC(OC(=O)C2CCCCN2C(=O)[C@@H]2CC=C[C@@H]3CCCC[C@H]32)c2cccc(OCCN3CCOCC3)c2)cc1OC (single isomer, unassigned) |  |
|  |  | inactive | > 10 | COc1ccc(CC[C@@H](OC(=O)[C@@H]2CCCCN2C(=O)C2=CCc3ccccc32)c2cccc(OCC(=O)O)c2)cc1OC |  |
| Not Active | 5.59 |  |  | COc1ccc(CC[C@@H](OC(=O)[C@@H]2CCCCN2C(=O)[C@@H]2CCC[C@@H]3CCC[C@H]32)c2cccc(OCC(=O)O)c2)cc1OC |  |
